The nature of data set [1]: Solubility of the compound in 0.1 % DMSO/PBS solution assessed as radius of the aggregate particle at 4 uM measured over 10 mins by dynamic light scattering method. Format: physicochemical. As to conditions: buffer; call rule not given here. In short, it runs like this: (§1)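 DMSO stocks (1, 4, 10 mM) were centrifuged, then diluted 1000× into PBS (final 0.1% DMSO). Dynamic light scattering used a 659 nm laser at a 90° angle and 25 °C, with 10–15 s acquisitions over 10 min. Radius came from a cumulant fit of averaged autocorrelation functions at the lowest concentration giving 3× buffer signal. Values are SD of ≥3 independent measurements.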

Data set [2] is described as follows: Solubility of the compound in 0.1 % DMSO/PBS solution at 4 uM after 2 hrs by HPLC analysis. The format is physicochemical. As to conditions: buffer. In short, it runs like this: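 A 4 mM DMSO stock was diluted 1000× into PBS, vortexed, sonicated 20 min at 25 °C and equilibrated 2 h at room temperature. After centrifugation for 20 min, the supernatant was analysed by HPLC at 310 nm against a standard curve. Maximum concentration was estimated from quantitation of the stock in 0.1% DMSO/water. Values are SD of ≥3 independent measurements.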

The nature of data set [3]: Solubility of the compound in 0.1 % DMSO/PBS solution at 4 uM after 2 hrs by HPLC analysis in presence of 6 mg/ml hypromellose. The format is physicochemical. As to conditions: buffer. In short, it runs like this: (§2)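 The 4 mM DMSO stock was diluted 1000× into PBS containing 35 mM dextrose, 5 mM γCD, 50 mM HpβCD or 6 mg/mL hypromellose. Samples were sonicated 20 min at 25 °C, equilibrated 2 h at room temperature and centrifuged. The soluble fraction was measured by HPLC peak area at 310 nm against a standard curve. Values are SD of ≥3 independent measurements.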

The nature of data set [4]: Solubility of the compound in 0.1 % DMSO/PBS solution at 4 uM after 2 hrs by HPLC analysis in presence of 5 mM gamma-cyclodextrin. The format is physicochemical. As to conditions: buffer. In short, it runs like this:
as §2

Data set [5] is described as follows: Solubility of the compound in 0.1 % DMSO/PBS solution at 4 uM after 2 hrs by HPLC analysis in presence of 35 mM dextrose. Format: physicochemical. As to conditions: buffer. In short, it runs like this:
as §2

Data set [6] can be described thus: Solubility of the compound in 0.1 % DMSO/PBS solution assessed as radius of the aggregate particle at 1 uM measured over 10 mins by dynamic light scattering method. Format: physicochemical. The note with it: buffer. In short, it runs like this:
as §1

Data set [7] is described as follows: Solubility of the compound in 0.1 % DMSO/PBS solution at 4 uM after 2 hrs by HPLC analysis in presence of 50 mM 2-hydroxypropyl-beta-cyclodextrin. The note with it: buffer. The format is physicochemical. In short, it runs like this:
as §2

Data set [8] has as its system Plasma. The experiment in a line: Drug uptake in C57Bl/6 mouse plasma at 120 nmol, ip in 1 % DMSO/80 mM HPbeta-CD/PBS vehicle measured after 24 hrs. The format is ADME, organism-based. The note with it: in vivo. In short, it runs like this: (§3)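 C57bl/6 mice, 8–12 weeks old, received an IP injection of 200 μL PBS containing 120 nmol compound in the stated vehicle. Under isoflurane, blood was drawn retro-orbitally at three time points. Plasma from four mice was pooled (5 μL each), precipitated with methanol, spiked with Boc-Py-OMe as internal control, and quantified by HPLC at 310 nm against a standard curve.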

Data set [9] has as its system Plasma. Briefly: Drug uptake in C57Bl/6 mouse plasma at 120 nmol, ip in 20 % DMSO/PBS vehicle measured after 24 hrs. Format: ADME, organism-based. The note with it: in vivo. In short, it runs like this:
as §3

Data set [10] can be described thus: Plasma concentration of compound in C57Bl/6 mouse at 120 nmol, ip in 20 % DMSO/PBS vehicle measured after 1.5 hrs. The format is ADME, organism-based. In short, it runs like this:
as §3

Data set [11] in a line: Plasma concentration of compound in C57Bl/6 mouse at 120 nmol, ip in 1 % DMSO/80 mM HPbeta-CD/PBS vehicle measured after 1.5 hrs. Format: ADME, organism-based. In short, it runs like this: as §3
Data set [12] concerns A549. Briefly: Drug uptake in human A549 cells incubated with mouse plasma isolated 4.5 hr post administration with compound measured after 16 hrs by confocal microscopy. Format: ADME, cell-based. In short, it runs like this:
(§4)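 A549 cells were seeded at 100k cells/mL in F-12K/10% FBS and allowed to adhere for 18 h at 37 °C in 5% CO2. Medium was replaced with 200 μL fresh medium plus 20 μL plasma. The plasma came from mice given 120 nmol IP in 20% DMSO/80 mM HpβCD/PBS. After 16 h, live cells were imaged by confocal microscopy (63× oil objective, fluorescein filters).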

Data set [13] relates to A549. The experiment in a line: Drug uptake in human A549 cells incubated with mouse plasma isolated 1.5 hr post administration with compound measured after 16 hrs by confocal microscopy. Format: ADME, cell-based. In short, it runs like this:
as §4

Data set [14] in a line: Solubility of the compound in 20 % DMSO/PBS. The format is physicochemical. The note with it: buffer.

On to `CC(=O)N[C@@H](CNC(=O)c1cc(NC(=O)c2cc(NC(=O)c3cc(NC(=O)c4nccn4C)cn3C)cn2C)cn1C)CC(=O)Nc1cn(C)c(C(=O)Nc2cc(C(=O)Nc3cc(C(=O)Nc4cc(C(=O)NCCCN(C)CCCNC(=O)c5cccc(C(=O)O)c5)n(C)c4)n(C)c3)n(C)c2)n1`, for which, in data set [1], the Activity turned out to be 74 nm. The solubility result in data set [2] was “Insoluble”.

For `Cn1cc2cc1C(=O)NCCCC(=O)Nc1cn(C)c(n1)C(=O)Nc1cn(C)c(n1)C(=O)Nc1cc(n(C)c1)C(=O)Nc1cc(n(C)c1)C(=O)NC[C@H](N)CC(=O)Nc1cc(n(C)c1)C(=O)Nc1cc(n(C)c1)C(=O)Nc1cc(n(C)c1)C(=O)N2`, the Activity in data set [1] amounted to 197 nm. For the same compound, the solubility result in data set [2] is recorded as “Insoluble”; in data set [3], “soluble”; in [4] it was “soluble”; in [5] it was “Insoluble”.

In the case of `Cn1cc2cc1C(=O)NC[C@H](N)CC(=O)Nc1cc(n(C)c1)C(=O)Nc1cc(n(C)c1)C(=O)Nc1cc(n(C)c1)C(=O)Nc1cc(n(C)c1)C(=O)NC[C@H](N)CC(=O)Nc1cn(C)c(n1)C(=O)Nc1cn(C)c(n1)C(=O)Nc1cc(n(C)c1)C(=O)N2`, in [1], the Activity was determined as 347 nm. In [2], the solubility result is “Insoluble”.

As to `CC(=O)N[C@H]1CNC(=O)c2cc(cn2C)NC(=O)c2cc(cn2C)NC(=O)c2nc(cn2C)NC(=O)c2nc(cn2C)NC(=O)C[C@@H](NC(C)=O)CNC(=O)c2cc(cn2C)NC(=O)c2cc(cn2C)NC(=O)c2cc(cn2C)NC(=O)c2cc(cn2C)NC(=O)C1`, in data set [1], the Activity was 182 nm. Besides, the solubility result in data set [2] is given as “Insoluble”.

Take `CN(CCCNC(=O)c1cccc(C(=O)O)c1)CCCNC(=O)c1cc(NC(=O)c2cc(NC(=O)c3cc(NC(=O)c4nc(NC(=O)C[C@H](CNC(=O)c5cc(NC(=O)c6cc(NC(=O)c7cc(NC(=O)c8nccn8C)cn7C)cn6C)cn5C)NC(=O)c5ccccc5)cn4C)cn3C)cn2C)cn1C`: the Activity is recorded as 127 nm in [1] and 87 nm in [6]. Further, the solubility result in [2] is given as “Insoluble”.

Consider `CN(CCCNC(=O)c1cc(NC(=O)c2cc(NC(=O)c3cc(NC(=O)c4nc(NC(=O)C[C@@H](N)CNC(=O)c5cc(NC(=O)c6cc(NC(=O)c7cc(NC(=O)c8nccn8C)cn7C)cn6C)cn5C)cn4C)cn3C)cn2C)cn1C)CCCNC(=S)Nc1ccc(-c2c3ccc(=O)cc-3oc3cc(O)ccc23)c(C(=O)O)c1`, for which, in data set [6], the Activity was 294 nm.

As to `CN(CCCNC(=O)c1cc(NC(=O)c2cc(NC(=O)c3cc(NC(=O)c4nc(NC(=O)C[C@H](CNC(=O)c5cc(NC(=O)c6cc(NC(=O)c7cc(NC(=O)c8nccn8C)cn7C)cn6C)cn5C)NC(=O)c5ccccc5)cn4C)cn3C)cn2C)cn1C)CCCNC(=S)Nc1ccc(-c2c3ccc(=O)cc-3oc3cc(O)ccc23)c(C(=O)O)c1`, the Activity in [6] was 147 nm.

On to `CN(CCCNC(=O)c1cccc(C(=O)O)c1)CCCNC(=O)c1cc(NC(=O)c2cc(NC(=O)c3cc(NC(=O)c4cc(NC(=O)[C@H](N)CCNC(=O)c5cc(NC(=O)c6cc(NC(=O)c7nc(NC(=O)c8nccn8C)cn7C)cn6C)cn5C)cn4C)cn3C)cn2C)cn1C`, for which the solubility entry in data set [7] is recorded as “soluble”; in [2], “Insoluble”; in data set [3], “soluble”; in data set [4] it was “soluble”; in data set [5], “Insoluble”. Besides, the Activity in data set [1] is reported as 124 nm. For the same compound, the Drug uptake entry with Plasma [8] and in the data set with Plasma [9] was “Not Active” each time. Also, the concentration at 1.5 h in data set [10] and in data set [11] was 13 µM each time.

Consider `CN(CCCNC(=O)c1cccc(C(=O)O)c1)CCCNC(=O)c1cc(NC(=O)c2cc(NC(=O)c3cc(NC(=O)c4cc(NC(=O)C[C@@H](N)CNC(=O)c5cc(NC(=O)c6cc(NC(=O)c7nc(NC(=O)c8nccn8C)cn7C)cn6C)cn5C)cn4C)cn3C)cn2C)cn1C`, for which the solubility result is recorded as “soluble” in [7] and “Insoluble” in [2]. Also, in [1], the Activity is 108 nm.

Consider `CC(=O)N[C@@H](CNC(=O)c1cc(NC(=O)c2cc(NC(=O)c3nc(NC(=O)c4nccn4C)cn3C)cn2C)cn1C)CC(=O)Nc1cc(C(=O)Nc2cc(C(=O)Nc3cc(C(=O)Nc4cc(C(=O)NCCCN(C)CCCNC(=O)c5cccc(C(=O)O)c5)n(C)c4)n(C)c3)n(C)c2)n(C)c1`, for which the solubility entry is reported as “soluble” in data set [7] and “Insoluble” in [2]. Moreover, the Activity in data set [1] worked out at 100 nm.

Turning to `CN(CCCNC(=O)c1cccc(C(=O)O)c1)CCCNC(=O)c1cc(NC(=O)c2cc(NC(=O)c3cc(NC(=O)c4cc(NC(=O)C[C@H](CNC(=O)c5cc(NC(=O)c6cc(NC(=O)c7nc(NC(=O)c8nccn8C)cn7C)cn6C)cn5C)NC(=O)c5ccccc5)cn4C)cn3C)cn2C)cn1C`, the solubility result in [7] is “soluble”; in data set [2], “Insoluble”. The figures for the Activity in data set [1] and in data set [6] were 176 nm and 123 nm, respectively.

For `CN(CCCNC(=O)c1cc(NC(=O)c2cc(NC(=O)c3cc(NC(=O)c4cc(NC(=O)[C@H](N)CCNC(=O)c5cc(NC(=O)c6cc(NC(=O)c7nc(NC(=O)c8nccn8C)cn7C)cn6C)cn5C)cn4C)cn3C)cn2C)cn1C)CCCNC(=S)Nc1ccc(-c2c3ccc(=O)cc-3oc3cc(O)ccc23)c(C(=O)O)c1`, the Drug uptake entry with A549 [12] is “Not Active”; with A549 [13], “Active”. In data set [14], the solubility entry is reported as “Insoluble”.

For `CN(CCCNC(=O)c1cccc(C(=O)O)c1)CCCNC(=O)c1cc(NC(=O)c2cc(NC(=O)c3cc(NC(=O)c4nc(NC(=O)C[C@@H](N)CNC(=O)c5cc(NC(=O)c6cc(NC(=O)c7cc(NC(=O)c8nccn8C)cn7C)cn6C)cn5C)cn4C)cn3C)cn2C)cn1C`, in data set [1], the Activity was determined as 104 nm. The solubility result in data set [2] is “Insoluble”.

As for `CN(CCCNC(=O)c1cccc(C(=O)O)c1)CCCNC(=O)c1cc(NC(=O)c2cc(NC(=O)c3cc(NC(=O)c4nc(NC(=O)[C@H](N)CCNC(=O)c5cc(NC(=O)c6cc(NC(=O)c7cc(NC(=O)c8nccn8C)cn7C)cn6C)cn5C)cn4C)cn3C)cn2C)cn1C`, in data set [1], the Activity is given as 182 nm. Also, the solubility entry in data set [2] is reported as “Insoluble”.

For the origin of these results see ChEMBL document CHEMBL2163323, “Characterization and solubilization of pyrrole-imidazole polyamide aggregates” (J Med Chem, 2012).
